Data: ChEMBL document CHEMBL3808369, “Identification of Cyproheptadine as an Inhibitor of SET Domain Containing Lysine Methyltransferase 7/9 (Set7/9) That Regulates Estrogen-Dependent Transcription” (J Med Chem, 2016)
Active and inactive are the calls of the source. No cut-off for these calls is given here.

Tests used:
MCF7 = assay: Antitumor activity against Fucci introduced human MCF7 cells xenografted in Balb/c-nu/nu mouse at 20 mg/kg, ip qd administered as single dose; format: functional, organism-based
How it was run: (§1)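 Female Balb/C-nu/nu mice, 7 weeks old, carried mammary Fucci-MCF7 xenografts (about 2 × 10^7 cells) grown to about 100 mm3. A single ip dose of 20 mg/kg in saline with 10% ethanol was given on day 1; a vehicle group ran alongside. Caliper tumor volume (a2b)/2 and body weight were recorded every 3 or 4 days to day 15. Tumor volume relative to day 1; six mice, mean ± SE.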

Mus musculus = assay: Effect on body weight in Balb/c-nu/nu mouse xenografted with Fucci introduced human MCF7 cells at 20 mg/kg, ip qd administered as single dose; format: ADME, organism-based; conditions: in vivo; how it was run: as §1
[1] = target: T1, Histone-lysine N-methyltransferase SETD7 (Homo sapiens) (UniProt Q8WTS6); assay: Inhibition of Set7/9 in human MCF7 cells assessed as half life of ERalpha at 43 uM by immunoblotting analysis in presence of cycloheximide (reference value: 15.6 +/- 1.2 hrs); format: cell-based
T1 sequence (whole entry): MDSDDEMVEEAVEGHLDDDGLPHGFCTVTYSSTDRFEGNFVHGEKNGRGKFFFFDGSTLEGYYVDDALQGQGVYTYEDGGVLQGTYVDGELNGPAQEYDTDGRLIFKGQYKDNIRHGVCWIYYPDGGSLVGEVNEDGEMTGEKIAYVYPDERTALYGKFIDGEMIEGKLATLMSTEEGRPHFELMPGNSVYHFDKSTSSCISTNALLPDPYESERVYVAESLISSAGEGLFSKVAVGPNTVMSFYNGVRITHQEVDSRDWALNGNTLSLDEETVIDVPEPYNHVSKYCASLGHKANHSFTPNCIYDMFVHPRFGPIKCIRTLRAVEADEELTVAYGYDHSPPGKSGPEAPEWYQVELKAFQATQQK
How it was run: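 MCF7 cells treated with or without 43 μM drug in the presence of 1 μg/mL cycloheximide for various times. ERα immunoblotted from RIPA lysates and band intensity quantified to derive half-life. Three independent assays.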

[2] = target: T1, Histone-lysine N-methyltransferase SETD7 (Homo sapiens); assay: Inhibition of Set7/9 in human MCF7 cells assessed as ERalpha destabilization at 43 uM for 36 hrs by immunoblotting analysis in presence of proteasome inhibitor MG132; format: cell-based
How it was run: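 MCF7 cells treated with or without 43 μM drug for 36 h, then MG132 added for 12 h. Cells lysed by sonication in RIPA buffer with protease inhibitors. ERα read by SDS-PAGE/PVDF immunoblot with chemiluminescent detection.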

[3] = target: T2, Histone-lysine N-methyltransferase EHMT2 (Homo sapiens) (UniProt Q96KQ7); assay: Inhibition of G9a (unknown origin) by AlphaELISA
T2 sequence (whole entry): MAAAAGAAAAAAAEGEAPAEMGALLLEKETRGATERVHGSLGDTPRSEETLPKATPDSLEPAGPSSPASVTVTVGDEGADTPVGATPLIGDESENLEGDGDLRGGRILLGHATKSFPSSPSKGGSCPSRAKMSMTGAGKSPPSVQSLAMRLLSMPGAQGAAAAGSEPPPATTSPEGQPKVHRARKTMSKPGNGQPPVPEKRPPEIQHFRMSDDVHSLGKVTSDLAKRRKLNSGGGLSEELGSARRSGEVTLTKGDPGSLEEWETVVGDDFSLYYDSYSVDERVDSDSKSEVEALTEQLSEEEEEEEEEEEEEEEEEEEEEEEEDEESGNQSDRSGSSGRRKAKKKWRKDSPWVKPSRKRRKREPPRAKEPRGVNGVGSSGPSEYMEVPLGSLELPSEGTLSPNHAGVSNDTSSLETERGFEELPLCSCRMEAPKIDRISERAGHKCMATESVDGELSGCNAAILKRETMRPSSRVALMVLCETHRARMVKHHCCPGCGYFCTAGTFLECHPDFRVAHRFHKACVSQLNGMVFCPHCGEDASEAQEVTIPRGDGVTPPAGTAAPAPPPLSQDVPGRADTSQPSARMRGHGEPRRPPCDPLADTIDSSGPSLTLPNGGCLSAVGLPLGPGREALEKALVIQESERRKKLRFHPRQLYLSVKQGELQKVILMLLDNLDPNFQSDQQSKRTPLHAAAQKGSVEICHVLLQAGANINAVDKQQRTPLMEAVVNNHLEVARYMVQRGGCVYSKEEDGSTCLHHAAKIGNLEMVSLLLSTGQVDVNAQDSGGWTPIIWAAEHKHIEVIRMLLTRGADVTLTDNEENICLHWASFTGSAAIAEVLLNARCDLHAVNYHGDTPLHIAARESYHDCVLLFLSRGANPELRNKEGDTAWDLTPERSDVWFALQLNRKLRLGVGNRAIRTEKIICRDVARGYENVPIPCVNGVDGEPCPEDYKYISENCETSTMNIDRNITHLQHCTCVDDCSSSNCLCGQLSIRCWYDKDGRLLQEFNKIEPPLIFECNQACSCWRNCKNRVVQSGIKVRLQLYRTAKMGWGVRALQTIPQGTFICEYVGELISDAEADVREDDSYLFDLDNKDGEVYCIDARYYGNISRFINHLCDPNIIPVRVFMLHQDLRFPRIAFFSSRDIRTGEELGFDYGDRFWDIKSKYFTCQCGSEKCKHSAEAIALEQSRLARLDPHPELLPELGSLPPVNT

[4] = target: T2, Histone-lysine N-methyltransferase EHMT2 (Homo sapiens); assay: Inhibition of G9a (unknown origin) by ELISA
[5] = target: T2, Histone-lysine N-methyltransferase EHMT2 (Homo sapiens); assay: Inhibition of G9a (unknown origin) by fluorogenic assay
[6] = target: T3, Histone-lysine N-methyltransferase SUV39H1 (Homo sapiens) (UniProt O43463); assay: Inhibition of Suv39h1 (unknown origin) by ELISA
T3 sequence (whole entry): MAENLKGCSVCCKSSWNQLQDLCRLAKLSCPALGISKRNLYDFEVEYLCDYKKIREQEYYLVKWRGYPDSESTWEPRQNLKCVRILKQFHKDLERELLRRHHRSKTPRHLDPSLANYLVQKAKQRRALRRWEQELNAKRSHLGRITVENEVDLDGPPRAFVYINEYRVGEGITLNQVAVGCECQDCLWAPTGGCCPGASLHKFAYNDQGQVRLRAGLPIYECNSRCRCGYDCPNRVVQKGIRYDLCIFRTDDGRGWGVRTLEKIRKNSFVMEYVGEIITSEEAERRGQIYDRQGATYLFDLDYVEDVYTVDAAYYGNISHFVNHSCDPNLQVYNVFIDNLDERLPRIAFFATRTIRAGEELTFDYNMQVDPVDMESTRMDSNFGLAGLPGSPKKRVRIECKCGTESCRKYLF

[7] = target: Histone-lysine N-methyltransferase, H3 lysine-79 specific (Homo sapiens) (UniProt Q8TEK3); assay: Inhibition of Dot1L (unknown origin) by AlphaELISA
Sequence of Histone-lysine N-methyltransferase, H3 lysine-79 specific (Homo sapiens) (Q8TEK3 whole entry, looked up): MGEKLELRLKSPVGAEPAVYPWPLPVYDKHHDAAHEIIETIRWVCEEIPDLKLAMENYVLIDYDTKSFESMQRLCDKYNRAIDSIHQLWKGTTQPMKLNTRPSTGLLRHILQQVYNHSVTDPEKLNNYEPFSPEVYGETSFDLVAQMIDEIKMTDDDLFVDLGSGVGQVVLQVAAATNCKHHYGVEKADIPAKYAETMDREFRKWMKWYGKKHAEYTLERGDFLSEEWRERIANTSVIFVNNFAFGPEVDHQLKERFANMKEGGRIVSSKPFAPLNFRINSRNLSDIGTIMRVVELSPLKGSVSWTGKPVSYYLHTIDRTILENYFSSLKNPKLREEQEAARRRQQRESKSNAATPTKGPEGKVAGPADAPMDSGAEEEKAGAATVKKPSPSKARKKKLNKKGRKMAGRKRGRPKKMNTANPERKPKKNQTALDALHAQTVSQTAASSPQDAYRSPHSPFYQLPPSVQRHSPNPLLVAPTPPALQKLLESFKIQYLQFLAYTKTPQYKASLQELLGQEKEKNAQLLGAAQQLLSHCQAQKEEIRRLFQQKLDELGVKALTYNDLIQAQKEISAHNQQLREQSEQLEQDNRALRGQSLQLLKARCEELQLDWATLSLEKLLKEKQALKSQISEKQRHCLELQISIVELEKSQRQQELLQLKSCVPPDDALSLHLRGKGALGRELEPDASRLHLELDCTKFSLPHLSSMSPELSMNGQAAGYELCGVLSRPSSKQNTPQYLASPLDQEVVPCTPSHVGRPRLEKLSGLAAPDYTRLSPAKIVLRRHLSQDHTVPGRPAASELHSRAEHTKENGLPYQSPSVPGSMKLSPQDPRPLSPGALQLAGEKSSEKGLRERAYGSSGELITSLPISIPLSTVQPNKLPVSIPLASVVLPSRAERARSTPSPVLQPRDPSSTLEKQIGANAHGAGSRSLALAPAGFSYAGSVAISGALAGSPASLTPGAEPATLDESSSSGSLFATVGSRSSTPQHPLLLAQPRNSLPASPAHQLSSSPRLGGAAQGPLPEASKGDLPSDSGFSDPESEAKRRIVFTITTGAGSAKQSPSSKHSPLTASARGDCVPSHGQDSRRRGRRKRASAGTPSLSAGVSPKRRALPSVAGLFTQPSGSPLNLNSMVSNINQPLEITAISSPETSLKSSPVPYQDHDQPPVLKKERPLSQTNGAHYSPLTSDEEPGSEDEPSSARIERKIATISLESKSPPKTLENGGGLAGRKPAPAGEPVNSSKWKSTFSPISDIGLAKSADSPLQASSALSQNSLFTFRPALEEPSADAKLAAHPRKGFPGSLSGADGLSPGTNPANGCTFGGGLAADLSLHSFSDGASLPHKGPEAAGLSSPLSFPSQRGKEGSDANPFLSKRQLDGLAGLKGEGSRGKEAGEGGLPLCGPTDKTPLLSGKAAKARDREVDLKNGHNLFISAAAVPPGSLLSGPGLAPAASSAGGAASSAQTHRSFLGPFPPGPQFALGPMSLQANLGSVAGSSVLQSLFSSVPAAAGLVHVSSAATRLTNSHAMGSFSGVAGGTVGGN

[8] = target: T1, Histone-lysine N-methyltransferase SETD7 (Homo sapiens); assay: Inhibition of Set7/9 in human MCF7 cells assessed as suppression of beta-estradiol-induced pS2 mRNA expression at 14 to 43 uM preincubated for 24 hrs followed by beta-estradiol addition measured after 24 hrs by RT-PCR analysis

CN1CCC(=C2c3ccccc3C=Cc3ccccc32)CC1 [CYPROHEPTADINE]
TGI (MCF7): Active | Activity (Mus musculus): Non-toxic | T1/2 [1]: 10.3 h | inhibition [2]: inactive | inhibition [3]: Active | inhibition [4]: Active | inhibition [5]: Active | inhibition [6]: Active | inhibition [7]: Active | inhibition [8]: Active
